Experimental findings from ChEMBL document CHEMBL4396883, “Discovery of CDK5 Inhibitors through Structure-Guided Approach” (ACS Med Chem Lett, 2019) are described below.

Broadly, the inhibition is the change of the read-out against control, counted positive when it falls. The term Ki denotes a measure of affinity in units of concentration, obtained from inhibition or displacement.

Active and inactive are the calls of the source. The rule behind the calls is not given here. Where only a bound is given, the exact number is not on record here.

For test [1], the target named is Cyclin-dependent kinase 5 (Homo sapiens) (UniProt Q00535). Description: Inhibition of CDK5 in human MV4-11 cells assessed as FAK phosphorylation at S732 at 5 to 10 uM measured after 24 hrs by Western blot analysis.
Chain of Cyclin-dependent kinase 5 (Homo sapiens) (Q00535 whole entry, looked up): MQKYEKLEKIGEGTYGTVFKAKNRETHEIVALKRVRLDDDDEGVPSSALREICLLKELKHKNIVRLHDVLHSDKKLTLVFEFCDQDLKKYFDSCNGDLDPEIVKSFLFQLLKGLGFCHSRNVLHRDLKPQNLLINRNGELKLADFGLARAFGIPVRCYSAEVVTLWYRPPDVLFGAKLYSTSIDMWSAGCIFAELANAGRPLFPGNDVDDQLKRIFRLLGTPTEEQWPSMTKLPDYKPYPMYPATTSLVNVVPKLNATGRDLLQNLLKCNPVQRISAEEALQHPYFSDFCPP
For test [2] the target is unchanged. Description: Inhibition of CDK5 in human MV4-11 cells assessed as decrease in FAK phosphorylation at S732 measured after 24 hrs by Western blot analysis. Type of test: cell-based. Put shortly:
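MV4-11 AML cells incubated 24 h with compound across a concentration series; cellular CDK5 activity followed by Western blot of FAK phosphorylation at Ser732.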
In general terms: Immunoblotting shows a protein as a band on a membrane.

In the next test the target is CDK6/cyclin D3 (Homo sapiens, UniProt Q00534). Description: Inhibition of human recombinant N-terminal GST-tagged CDK6 (M1-A326 residues) and His6 tagged Cyclin D3 (M1-L292 residues) expressed in sf9 cells using histone H1 (GGGPATPKKAKKL) as substrate incubated for 60 mins in presence of ATP by ADP-Glo kinase assay.
Chain of CDK6/cyclin D3 (P30281 whole entry, the tested form may be a part): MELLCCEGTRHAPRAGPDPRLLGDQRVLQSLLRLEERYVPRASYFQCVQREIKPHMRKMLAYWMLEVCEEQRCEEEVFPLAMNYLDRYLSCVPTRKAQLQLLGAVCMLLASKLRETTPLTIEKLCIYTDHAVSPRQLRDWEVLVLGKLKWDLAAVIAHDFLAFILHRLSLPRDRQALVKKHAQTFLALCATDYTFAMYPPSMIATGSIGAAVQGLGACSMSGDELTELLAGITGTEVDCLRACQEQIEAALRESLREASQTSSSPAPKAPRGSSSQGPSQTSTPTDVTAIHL
Chain of CDK6/cyclin D3 (Q00534 whole entry, the tested form may be a part): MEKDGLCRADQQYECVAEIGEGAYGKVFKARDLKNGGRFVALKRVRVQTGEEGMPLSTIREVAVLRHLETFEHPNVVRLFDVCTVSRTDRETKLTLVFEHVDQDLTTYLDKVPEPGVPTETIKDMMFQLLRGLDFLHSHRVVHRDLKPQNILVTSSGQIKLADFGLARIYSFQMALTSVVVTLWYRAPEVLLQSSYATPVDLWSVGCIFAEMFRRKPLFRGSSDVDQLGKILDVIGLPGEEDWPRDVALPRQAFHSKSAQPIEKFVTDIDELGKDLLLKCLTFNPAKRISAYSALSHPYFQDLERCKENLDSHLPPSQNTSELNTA
The subject of test [3] is MV4-11. The test is described as follows: Cell cycle arrest in human MV4-11 cells assessed as accumulation at S phase at 10 uM measured after 24 hrs by propidium iodide staining based flow cytometry relative to control. Type of test: functional. The procedure, abridged:
(§1)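 MV4-11 cells treated 24 h at 2.5 and 10 μM; cell-cycle phase distribution (sub-G1, G1, S, G2/M) by flow cytometry; at least two independent experiments, numerical data as mean value.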
A general note: In flow cytometry, cells or beads pass a laser one at a time.

In test [4] the test system is MV4-11. The test is described as follows: Cell cycle arrest in human MV4-11 cells assessed as accumulation at G2/M phase at 10 uM measured after 24 hrs by propidium iodide staining based flow cytometry relative to control. Type of test: functional. Put shortly:
as §1

Test [5] relates to MV4-11. The test is described as follows: Cell cycle arrest in human MV4-11 cells assessed as accumulation at G1 phase at 10 uM measured after 24 hrs by propidium iodide staining based flow cytometry relative to control. The test is classed as functional. Put shortly:
as §1

Test [6] addresses Cyclin-dependent kinase 5 (Homo sapiens) (UniProt Q00535). Description: Inhibition of CDK5 in human MOLM13 cells assessed as increase in cleaved caspase 7 level at 5 to 10 uM measured after 24 hrs by western blot analysis. Type of test: cell-based. Put shortly: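 Cells treated for 24 h; lysates immunoblotted for pAkt (S473), pRB (S780), cyclin D1, p27KIP1, and cleaved caspase 3 and 7 (MOLM-13); at least two independent repeats.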

Test [7] concerns the target Cyclin-dependent kinase 5/CDK5 activator 1 (Homo sapiens, UniProt Q00535+Q15078). The test is described as follows: Inhibition of recombinant full length N-terminal GST tagged human CDK5/p25 expressed in baculovirus infected sf9 cells using histone H1 as substrate at 10 uM measured after 60 mins in presence of ATP by ADP-Glo kinase assay relative to control.
The subject of another test is MOLM-13 (Homo sapiens). Description: Cell cycle arrest in human MOLM-13 cells assessed as accumulation at sub G1 phase at 10 uM measured after 24 hrs by propidium iodide staining based flow cytometry analysis.
The subject of test [8] is MV4-11. Description: Cell cycle arrest in human MV4-11 cells assessed as accumulation at sub G1 phase at 10 uM measured after 24 hrs by propidium iodide staining based flow cytometry relative to control. The test is classed as functional. The procedure, abridged:
as §1

In test [9] the test system is MOLM-13. The test is described as follows: Induction of apoptosis in human MOLM13 cells assessed as viable cells at 10 uM measured after 24 hrs by Annexin V-FITC/PI staining based flow cytometry relative to control. Type of test: functional. The conditions noted are these: MOLM-13, 24 h, read-out: Activity.
The test system of test [10] is MOLM-13. The test is described as follows: Induction of apoptosis in human MOLM13 cells assessed as necrotic cells at 10 uM measured after 24 hrs by Annexin V-FITC/PI staining based flow cytometry relative to control. Type of test: functional.
The species entered for another test is Homo sapiens. The test is described as follows: Selectivity ratio of Ki for recombinant full length N-terminal GST tagged human CDK2/CyclinA expressed in baculovirus infected sf9 cells using histone H1 as substrate to recombinant full length N-terminal GST tagged human CDK5/p25 expressed in baculovirus infected sf9 cells using histone H1 as substrate by ADP-Glo kinase assay. (ADP-Glo first removes unused ATP, then detects ADP through luciferase.)

Chain of Cyclin-dependent kinase 5/CDK5 activator 1 (Q00535 whole entry): as the sequence (Q00535 whole entry, looked up) above
Chain of Cyclin-dependent kinase 5/CDK5 activator 1 (Q15078 99-307 partner limits assumed): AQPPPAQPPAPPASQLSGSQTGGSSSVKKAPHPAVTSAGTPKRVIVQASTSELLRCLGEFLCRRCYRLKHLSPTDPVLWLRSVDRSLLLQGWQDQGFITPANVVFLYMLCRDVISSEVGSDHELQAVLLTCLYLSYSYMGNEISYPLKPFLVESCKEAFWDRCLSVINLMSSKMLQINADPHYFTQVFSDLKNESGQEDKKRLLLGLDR

For the molecule `NS(=O)(=O)c1cccc(Nc2ncc3c(n2)CCCC3)c1`, the inhibition entry in test [1] is “inactive”. Further, the inhibition result was “Dose-dependent effect” in [2] and 98% in test [7]. Also, the Ki at CDK6/cyclin D3 came to 3.01 µM. For the same molecule, the Activity turned out to be 2.67% with MV4-11 [3], 3.15% with MV4-11 [4], 88.08% in the test on MV4-11 [5] and 5.08% with MV4-11 [8]. Besides, the result (in test [6]; in the test with MOLM-13 (Homo sapiens)) was Active.
For the molecule `Cc1cccc(Nc2ncc3c(n2)CCCC3)c1`, the inhibition result in test [1] was “inactive”. Besides, the inhibition result in [2] was “Dose-dependent effect”; in [7] it was 87%. Further, the Ki on CDK6/cyclin D3 was more than 5 µM. Also, the viability at 10 µM in the test with MOLM-13 [9] amounted to 61.8%. In addition, the Activity with MOLM-13 [10] turned out to be 0.17%. For the same molecule, the Ratio Ki in the test filed under Homo sapiens worked out at 4. Moreover, the outcome (in [6]; with MOLM-13 (Homo sapiens)) was Active.
